Source: PubChem (Broad Institute)
This is a sample that favours compounds with a hit; in the whole collection about 2.1% have one here.
FN deposition inh = fibronectin deposition inhibition; AH1F fibroblasts, Alexa488-fibronectin deposition fluorescence, overnight; inhibition, % at 12.6 µM; 350,000 compounds, 0.086% hits; AID 743247;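 active = mean inhibition across replicates of 30% or more, regardless of how many single replicates reach that level; inconclusive = mean under 30% yet at least half of replicates reach 30%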
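Material: AH1F fibroblast monolayer depositing Alexa488-labelled fibronectin into matrix / Amount: 10000 AH1F cells per well / Signal: fluorescence 485/525 nm / Medium: DMEM, 2% serum / Compound: single dose, pinned / Incubation: 1 h cell adhesion before compound, then overnight fibronectin incubation / Reagent: Alexa488-FN, 24 nM final / Read-out: inhibition of fibronectin deposition signal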
aSyn 5UTR inh = MLPCN primary screen, SNCA 5' untranslated region. alpha-synuclein 5'UTR reporter, inhibitor activity. inhibition, % (tested at 7.5 µM). 300,000 compounds, 0.82% hits. AID 1813; in the data active = inhibition above about 60%; inconclusive = no clear call, values can overlap the other calls;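 also: H4 neuroglioblastoma cells stably carrying SNCA 5'UTR luciferase fusion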
EWS-Fli inh = EWS/Fli transcriptional activity inhibition; A673 NR0B1-luciferase reporter, viability-normalised; inhibition, % at 12.6 µM; 350,000 compounds, 0.67% hits; AID 651661;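 active = mean inhibition of at least 50% after viability correction, with every replicate also passing that limit; inconclusive = mean reaches 50% but only one of two replicates passes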;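 also: firefly luciferase signal divided by Alamar Blue viability fluorescence both relative to DMSO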
Shn3 inh set2 = Schnurri-3 reporter inhibition in Clone20 osteoblasts. inhibition, % at 12.5 µM. Clone20 osteoblast Shn3 3'UTR firefly luciferase, 24 h. AID 588674. 360,000 compounds, 0.52% hits;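 active = mean inhibition of at least 75% with every replicate also reaching 75%; inconclusive = mean inhibition at least 75% but some replicate below; inactive = mean inhibition below 75%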
PAX8 inh HTS = inhibitors of PAX8 transcriptional activity in RMG-I cells. RMG-I TPO-luciferase reporter, SteadyGlo, 24 h. inhibition, % at 12.6 µM. 360,000 compounds, 1.2% hits. AID 652154;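 active = mean replicate inhibition at least 60% with every replicate also reaching 60%; inconclusive = only one of the two criteria is met; inactive = mean below 60% and not all replicates reaching 60%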;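 also: luciferase light reporting Pax8 driven TPO promoter activity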
LMP1 NFkB inh = reduces LMP1-driven NF-kappaB luciferase signal. LMP1-induced NF-kappaB luciferase reporter cells, luminescence. inhibition, % at 12.5 µM. 350,000 compounds, 0.69% hits. AID 504558; in the data active = inhibition above about 41%; inconclusive = no clear call, values can overlap the other calls
Hits are given with their value; – = inactive; ? = inconclusive; · = no result given.

SMILES	FN deposition inh	aSyn 5UTR inh	EWS-Fli inh	Shn3 inh set2	PAX8 inh HTS	LMP1 NFkB inh
COc1ccc(OC)c(/C=N\NC(=O)c2ccc(-c3ccccc3)cc2)c1	–	·	·	–	–	–
CCc1ccn2cc(-c3ccc4c(c3)OCO4)nc2c1	–	107	83	–	80	72
CN(C)/C=C/C(=O)c1ccc2noc(-c3ccccc3)c2c1	–	–	–	–	–	60
Cc1cc(NC(=O)c2ccc3c(c2)OCCO3)no1	·	62	·	–	·	60
COCC(=O)N1CC(=O)N2[C@H](CO)[C@@H](c3ccc(C#CC(C)C)cc3)[C@H]2C1	·	·	–	·	–	·
COc1ccc(C2CC(=O)c3c([nH]c(C(=O)OC(C)C)c3C)C2)cc1OC (stereo unspecified)	–	–	–	–	–	–
O=C1C=CC(=O)C(CNc2ccc(C(=O)OCc3ccccc3)cc2)=C1	–	·	58.9	95.5	–	–
C[C@H]1CN([C@@H](C)CO)C(=O)c2cccc(NS(=O)(=O)c3ccc(Cl)cc3)c2O[C@H]1CN(C)Cc1ccc(-c2ccccc2)cc1	–	·	–	·	–	·
COc1ccc(CNC(=O)C[C@@H]2C[C@H]3c4cc(NC(=O)NC5CCCC5)ccc4O[C@H]3[C@@H](CO)O2)cc1	·	·	–	·	·	·
COC(=O)c1c(-c2cccc3ccccc23)csc1NC(=O)Cc1ccc(OC)c(OC)c1	·	–	·	87	·	–
Oc1ccc(CCNc2ncnc3ccc(Cl)cc23)cc1	–	–	–	88	–	–
COc1ccc(S(=O)(=O)NCCc2csc(-c3cccnc3)n2)cc1	–	–	–	–	–	77.5
CC(=O)c1ccccc1OCCCN1CCCCC1	·	–	·	–	·	–
Cc1ccc(C)c2c1CCC(=Cc1ccccc1[N+](=O)[O-])C2=O	–	·	–	–	–	–
C[C@@H]1CCCCO[C@@H](CN(C)Cc2ccc(Cl)c(Cl)c2)[C@H](C)CN([C@@H](C)CO)C(=O)c2cc(NS(=O)(=O)c3cccs3)ccc2O1	–	·	–	·	71	·
O=C(Nc1ccc([N+](=O)[O-])cc1)c1cncc(Br)c1	–	–	–	–	–	43
CN1[C@@H]2c3ccc(/C=C/c4ccccc4)c(=O)n3C[C@H]1[C@H](CO)[C@H]2C(=O)NC1CCCC1	–	·	–	·	–	·
O=C(Cc1ccccn1)N1CC(=O)N2[C@H](C1)[C@H](c1ccc(C#CCC3CCCC3)cc1)[C@@H]2CO	–	·	–	·	–	·
CCn1c(C)c(C)c2cc(C(=O)Nc3cccc(Cl)c3)ccc21	·	–	·	–	·	53
CCOc1ccc(N(CC(=O)Nc2ccccc2C)S(=O)(=O)c2c(C)noc2C)cc1	–	?	58	–	–	–
C(=NN1CCCCCC1)c1ccc2ccccc2n1	–	·	88.4	86.3	·	84.4
C[C@H]1CCCCO[C@H](CN(C)Cc2ccccc2)[C@@H](C)CN([C@@H](C)CO)C(=O)c2cc(NC(=O)Cc3ccccc3)ccc2O1	–	·	–	·	–	·
C[C@@H]1CN([C@H](C)CO)C(=O)c2cc(NS(=O)(=O)c3cccs3)ccc2O[C@@H](C)CCCCO[C@@H]1CN(C)Cc1ccc(Cl)c(Cl)c1	–	·	–	·	80	·
C[C@H](CO)N1C[C@H](C)[C@H](CN(C)Cc2ccc(C(F)(F)F)cc2)OCCCC[C@H](C)Oc2ccc(NC(=O)Cc3ccccc3)cc2C1=O	·	·	–	·	110	·
O=C(O)CCSc1ncnc2sc(-c3ccccc3)cc12	–	88.2	69.4	–	–	–
SMILES	FN deposition inh	aSyn 5UTR inh	EWS-Fli inh	Shn3 inh set2	PAX8 inh HTS	LMP1 NFkB inh
C[C@@H]1CN([C@H](C)CO)C(=O)c2cc(C3=CCCCC3)cnc2O[C@H]1CN(C)C(=O)Cc1ccncc1	·	·	–	·	–	·
COC(=O)C[C@H]1C[C@@H]2c3cc(NC(=O)Nc4ccc(OC)cc4)ccc3O[C@@H]2[C@H](CO)O1	–	·	–	·	–	·
C[C@H](CO)N1C[C@H](C)[C@@H](CN(C)C(=O)Nc2cccc3ccccc23)Oc2ccc(NC(=O)CCN3CCOCC3)cc2CC1=O	–	·	·	·	–	·
Cc1noc(C)c1S(=O)(=O)Nc1ccc2c(c1)C(=O)N([C@@H](C)CO)C[C@H](C)[C@@H](CN(C)S(=O)(=O)c1ccc(Cl)cc1)OCCCC[C@@H](C)O2	–	·	–	·	?	·
Cc1cccc(/C=N/NC(=O)c2c(-c3ccccc3)noc2C)c1O	·	62.3	·	?	–	–
O=C(COC(=O)CCc1c[nH]c2ccccc12)NCc1ccccc1	–	–	–	–	–	–
CC(=O)N1CCc2c(sc(NC(=O)c3ccc([N+](=O)[O-])o3)c2C(N)=O)C1	–	·	–	100	87	–
Cc1ccc(S(=O)(=O)Nc2ccc3c(c2)C(=O)N([C@@H](C)CO)C[C@@H](C)[C@@H](CN(C)S(C)(=O)=O)OCCCC[C@@H](C)O3)cc1	–	·	–	·	–	·
COc1ccc(C(=O)Nc2ccc(C)cn2)c(OC)c1	–	115.5	·	–	·	75.0
O=C(NCc1ccc(F)cc1F)[C@@H]1CCCN1C(=O)[C@@H]1CCCN1	–	·	–	·	79.7	·
O=C(c1ccccc1)N1CCN(c2cc(Cl)nc3cc(-c4cccc(Cl)c4)nn23)CC1	–	·	–	–	–	–
C[C@H](CO)N1C[C@H](C)[C@H](CN(C)C(=O)Nc2ccc3c(c2)OCO3)OCc2cn(nn2)CCCC1=O	–	·	–	·	–	·
COc1ccc(OC)c2c1sc(=NC(=O)c1ccco1)n2C	–	–	–	–	–	52.8
